Assays:
[1] = Antioxidant activity assessed as inhibition of ferrous chloride-induced lipid peroxidation in […] labelled SLPC large unilamellar vesicle measured over 21 mins by fluorescence assay; format: functional
Outline: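 Vesicle model: large unilamellar vesicles carrying the fluorescent probe 3-[p-(6-phenyl)-1,3,5-hexatrienyl]phenylpropionic acid. Lipid peroxidation was followed by the emitted fluorescence on a fluorometer. Values are 50% inhibitory concentrations, expressed as mean ± SEM (n = 2).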

[2] = Antioxidant activity assessed as redox reaction between compound and MTT in DMSO measured after 6 hrs; format: functional
Outline: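 Reduction of MTT to formazan was read on a microplate reader. Results are reported as 50% inhibitory concentrations, mean ± SEM (n = 2).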

[3] = biological target: T1, Prostaglandin G/H synthase 2 (Homo sapiens, UniProt P35354); assay: Inhibition of human COX2 expressed in insect cells using arachidonic acid as substrate pretreated for 3 mins followed by substrate addition measured immediately; format: cell-based
T1 sequence (P35354 whole entry): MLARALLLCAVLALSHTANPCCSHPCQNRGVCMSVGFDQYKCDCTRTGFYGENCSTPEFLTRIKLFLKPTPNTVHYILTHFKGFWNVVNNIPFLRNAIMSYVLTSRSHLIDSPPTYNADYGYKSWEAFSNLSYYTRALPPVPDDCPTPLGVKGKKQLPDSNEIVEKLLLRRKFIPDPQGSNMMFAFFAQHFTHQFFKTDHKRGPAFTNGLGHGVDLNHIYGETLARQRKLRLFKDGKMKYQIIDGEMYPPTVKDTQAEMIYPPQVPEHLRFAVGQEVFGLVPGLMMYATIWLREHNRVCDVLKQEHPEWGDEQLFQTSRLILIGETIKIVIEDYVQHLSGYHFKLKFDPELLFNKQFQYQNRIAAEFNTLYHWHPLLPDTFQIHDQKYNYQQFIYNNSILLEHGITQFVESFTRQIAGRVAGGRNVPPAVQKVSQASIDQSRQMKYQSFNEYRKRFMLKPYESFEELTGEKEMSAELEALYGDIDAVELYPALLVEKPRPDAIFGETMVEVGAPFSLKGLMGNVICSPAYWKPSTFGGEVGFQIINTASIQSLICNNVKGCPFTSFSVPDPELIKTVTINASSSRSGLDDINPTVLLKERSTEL

[4] = biological target: T2, Prostaglandin G/H synthase 1 (Ovis aries, UniProt P05979); assay: Inhibition of ovine COX1 using arachidonic acid as substrate pretreated for 3 mins followed by substrate addition measured immediately
T2 sequence (P05979 whole entry): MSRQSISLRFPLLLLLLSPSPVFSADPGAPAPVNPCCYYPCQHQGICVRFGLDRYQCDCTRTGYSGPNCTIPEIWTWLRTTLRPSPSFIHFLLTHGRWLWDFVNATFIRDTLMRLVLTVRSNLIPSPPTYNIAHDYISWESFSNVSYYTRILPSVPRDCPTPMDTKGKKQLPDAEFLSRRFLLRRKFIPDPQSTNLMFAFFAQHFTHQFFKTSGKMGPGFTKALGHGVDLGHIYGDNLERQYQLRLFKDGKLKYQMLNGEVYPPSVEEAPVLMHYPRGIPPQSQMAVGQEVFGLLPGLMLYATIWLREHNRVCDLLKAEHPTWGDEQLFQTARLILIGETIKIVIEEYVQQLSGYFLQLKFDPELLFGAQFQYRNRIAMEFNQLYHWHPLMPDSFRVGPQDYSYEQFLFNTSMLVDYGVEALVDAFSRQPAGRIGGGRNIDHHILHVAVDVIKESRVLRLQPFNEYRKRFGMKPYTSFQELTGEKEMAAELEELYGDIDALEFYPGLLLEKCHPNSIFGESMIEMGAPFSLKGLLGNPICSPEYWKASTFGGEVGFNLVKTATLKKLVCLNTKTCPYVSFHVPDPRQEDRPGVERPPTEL
Outline: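 COX-1 enzyme was prepared in-house from ram seminal vesicles. Activity was monitored in a micro oxygen chamber using an oxygen electrode attached to a biological oxygen monitor.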

SMILES | IC50 [1] | IC50 ([3]; read-out: IC50) | IC50 [2] | also measured
O=C1O[C@H]([C@@H](O)CO)C(O)=C1O [ASCORBIC ACID] |  |  | 142 µM | 
COc1ccc2cc([C@H](C)C(=O)O)ccc2c1 [NAPROXEN] |  | 52.2 µM |  | 
CCC(C)C(C(=O)O)N(C(=O)C(N)CC(C)C)C(C(=O)O)C(C)CC (centres undefined) | 43 µM | 34.6 µM | 48.6 µM | IC50 [4]: Not Active
COc1ccc2ccc(=O)oc2c1CC=C(C)C [OSTHOLE] | 120 µM | 81.1 µM |  | IC50 ([4]; read-out: IC50): 52.5 µM
O=C(O)C(O)Cc1ccccc1 (centres undefined) | 161 µM |  |  | 
CC(=O)Oc1ccccc1C(=O)O [ASPIRIN] |  |  |  | IC50 [3]: Not Active

Second part, led by results:

IC50 [1] | IC50 ([3]; read-out: IC50) | SMILES | IC50 [2] | also measured
74.8 µM |  | CC1(C)O[C@H]1COc1c2ccoc2cc2oc(=O)ccc12 [OXYPEUCEDANIN] |  | 
6.9 µM |  | Cc1cc(C(C)(C)C)c(O)c(C(C)(C)C)c1 [BUTYLATED HYDROXYTOLUENE] |  | 
114 µM |  | CC(=O)OC1C2OC(CC(C)=CC2=O)C1(O)C=C(C)C (centres undefined) | 67.1 µM | IC50 [4]: Not Active; IC50 [3]: Not Active
97.7 µM |  | O=C(O)CC(O)C(=O)O (centres undefined) [MALIC ACID] |  | 
62.6 µM | 45.3 µM | COc1ccc2ccc(=O)oc2c1C/C=C(\C)COC(=O)C=C(C)C | 122 µM | IC50 ([4]; read-out: IC50): 36.8 µM
86.1 µM | 56.4 µM | COc1ccc2ccc(=O)oc2c1C/C=C(\C)COC(=O)CC(C)C | 128 µM | IC50 ([4]; read-out: IC50): 47.7 µM
10 µM |  | CC(C)(C)c1cc(O)ccc1O [E319] | 150 µM | 
63.7 µM |  | CC(C)=CCOc1c2ccoc2cc2oc(=O)ccc12 [ISOIMPERATORIN] |  | 

From ChEMBL document CHEMBL4130432, “Lipid Peroxidation and Cyclooxygenase Enzyme Inhibitory Compounds from Prangos haussknechtii” (J Nat Prod, 2017)
